# Rows were chosen to be rich in hits. Some 1.9% of all compounds tested hit in one or more screens of this group.
# NPY-Y2 antag: NPY-Y2 (human) receptor antagonism | P49146 | NPY-Y2 expressing cells, antagonist mode | inhibition, % at 2.7 µM | actives 0.99% (n = 140,000) | AID 793; in the data active means inhibition above about 17%;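 further: 0% = vehicle with agonist challenge and 100% = reference antagonist with challenge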
# Target sequence (P49146 whole entry, looked up): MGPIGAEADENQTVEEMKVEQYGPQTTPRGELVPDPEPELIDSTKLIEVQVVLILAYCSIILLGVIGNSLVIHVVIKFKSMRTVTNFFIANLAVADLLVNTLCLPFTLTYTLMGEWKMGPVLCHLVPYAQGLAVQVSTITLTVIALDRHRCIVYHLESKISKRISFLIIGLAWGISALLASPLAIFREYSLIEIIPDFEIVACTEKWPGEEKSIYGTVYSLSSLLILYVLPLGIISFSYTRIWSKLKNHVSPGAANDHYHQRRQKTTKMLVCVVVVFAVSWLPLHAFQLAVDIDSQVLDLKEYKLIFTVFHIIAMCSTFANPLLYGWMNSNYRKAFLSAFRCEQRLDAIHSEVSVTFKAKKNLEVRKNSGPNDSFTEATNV
# NPY2 pot ag: potentiates or activates human NPY-Y2 receptor | AID 1359 | P49146 | activation, % at 3.6 µM | cells expressing NPY-Y2, potentiator/agonist read-out | actives 0.45% (n = 220,000); in the data active means activation above about 27%;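 further: cells stimulated with NPY near EC25 plus isoproterenol at EC100; 0% = vehicle plus submaximal agonist and 100% = vehicle plus saturating agonist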
# NPY1 pot ag: potentiates or activates human NPY-Y1 receptor; P25929; NPY-Y1 expressing cells, potentiator/agonist activation; activation, % at 3.6 µM; actives 0.37% (n = 220,000); AID 1304; in the data active means activation above about 33%, passing the limit was not always enough;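 further: cells stimulated with NPY at EC10 then isoproterenol at EC100; 0% = low agonist plus stimulus and 100% = saturating agonist plus stimulus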
# NPY-Y1 antag: blocks the human neuropeptide Y Y1 receptor | HEK293-CNG Y1 cells, membrane potential fluorescence; NPY at EC95, then isoproterenol | inhibition, % at 3.6 µM | actives 1% (n = 200,000);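 active means inhibition above the campaign mean inhibition of all tested compounds plus 3 SD, cut at about 20% in these data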;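 further: 0% = DMSO wells given NPY plus isoproterenol and 100% = isoproterenol alone without NPY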
#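 Test system: HEK293 cells co-expressing NPY Y1 receptor and cyclic-nucleotide gated channel; Also added: NPY (25 nM), isoproterenol (1 µM), Ro 20-1724 (25 µM); Compound dosing: one concentration, 3.6 µM, in 0.4% DMSO; Timing: dye 3 h, compound 60 min room temperature, stimulation 45 min; Technique: Membrane-potential fluorescent dye readout.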
# NPY-Y2 confirm: human NPY-Y2 potentiation or agonism, confirmation; shares compounds with NPY2 pot ag; cell-based NPY-Y2 potentiator/agonist assay; activation, % at 3.6 µM; actives 20% (n = 450); in the data active means activation above about 33%
# NPY-Y1 potentiator: counter-screen for NPY-Y2 potentiators or agonists: NPY-Y1 potentiators or agonists | shares compounds with NPY2 pot ag | Y1 HEK293-CNG cells, membrane potential fluorescence | activation, % at 3.6 µM | actives 20% (n = 450); in the data active means activation above about 45%;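 further: cells stimulated with submaximal NPY then isoproterenol with phosphodiesterase inhibitor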
# NPY-Y1 agonist 2: counter-screen for NPY-Y2 potentiators: agonists of human NPY-Y1 | HEK293 Y1-CNGC, membrane potential fluorescence, agonism | shares compounds with NPY2 pot ag | actives 37% (n = 450) | activation, % at 3.6 µM;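 active means activation above the mean of DMSO-only control wells plus 3 SD, cut at about 18% in these data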;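 further: cells stimulated with 1 µM isoproterenol plus the PDE inhibitor Ro 20-1724; 0% = isoproterenol with DMSO and no NPY and 100% = 40 nM NPY; Y1 agonists lower the membrane potential dye signal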
# CNGC inh: counter-screen for NPY-Y2 potentiators: inhibitors of CNG channel activity. shares compounds with NPY2 pot ag. HEK293-CNG parental, isoproterenol cAMP, membrane potential fluorescence. inhibition, % at 3.6 µM. actives 32% (n = 450);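 active means inhibition above the control-well mean plus 3 SD of those wells, cut at about 22% in these data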;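 further: 0% = DMSO with isoproterenol and 100% = DMSO without isoproterenol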
# Y2 agonist ctr: activates human NPY-Y2 receptor in potentiator counter-screen | actives 56% (n = 450) | shares compounds with NPY2 pot ag | HEK293 Y2/CNGC cells, membrane potential fluorescence, agonist mode | activation, % at 3.6 µM;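 active means activation above the mean of solvent-only control wells plus 3 SD, cut at about 10% in these data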;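 further: cells stimulated by isoproterenol with no NPY added so direct agonism is tested; 0% = DMSO with isoproterenol alone and 100% = NPY at EC100 plus isoproterenol; agonism lowers probe fluorescence through less cAMP and CNG channel opening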
# Starred values were filed as active, the others as inactive; x = no result given.
SMILES,NPY-Y2 antag,NPY2 pot ag,NPY1 pot ag,NPY-Y1 antag,NPY-Y2 confirm,NPY-Y1 potentiator,NPY-Y1 agonist 2,CNGC inh,Y2 agonist ctr
CCCCNS(=O)(=O)c1ccc(NC(=O)C(Sc2ccccc2)c2ccccc2)cc1 (centres undefined),-4,29*,17,-2,19,29,20*,25*,25*
Cc1c(NS(=O)(=O)c2cccc(C(=O)NCc3ccccc3)c2)c(=O)n(-c2ccccc2)n1C,0,-9,0,7,x,x,x,x,x
Cc1ccccc1OCC(O)CN1CCC(C)CC1 (centres undefined),x,37*,31,-4,21,34,19*,3,42*
Cc1ccc2cc3cc(C(=O)NCCCN4CCCCCC4)oc3nc2c1,1,-5,-15,1,x,x,x,x,x
COCc1cc(=O)[nH]c2c1c(-c1ccccc1)nn2C,x,-9,9,x,x,x,x,x,x
CCCn1c(CCC(=O)O)nc2cc(S(N)(=O)=O)ccc21,x,104*,7,x,-3,-2,-16,0,-11
Nc1c(-c2ccc(Cl)cc2)cnn1-c1cccc(C(F)(F)F)c1,3,25,16,0,x,x,x,x,x
CCC(C)NS(=O)(=O)c1ccc(NC(=O)C(Sc2ccccc2)c2ccccc2)cc1 (centres undefined),-4,11,26,-2,x,x,x,x,x
c1ccc(CSc2nc3ncncc3[nH]2)cc1,x,48*,-8,x,2,-4,-1,7,19*
CCOC(=O)Nc1nnc(-c2cccc(OC)c2)s1,3,49*,15,2,8,18,25*,-6,8
CSc1ncccc1C(=O)Nc1ccc2nc(C)sc2c1,x,105*,20,x,-5,0,-2,1,-5
CCN1C(=O)C2(C(C#N)=C(N)Oc3n[nH]c(C(C)C)c32)c2ccccc21 (centres undefined),2,-25,-15,2,x,x,x,x,x
COc1ccc(NC(=O)C(=S)NC2CCCCC2)cc1,x,31*,24,2,11,20,15,-12,-8
OC1(c2ccc(OC(F)F)cc2)CSC(=Nc2cccnc2)N1Cc1ccco1 (centres undefined),x,35*,29,-4,13,22,9,9,13*
C#CCOCCOCCOCCNc1nc(N2CCN(C(=O)Cn3cc(CCCN=C(N)N)nn3)CC2)nc(N2CCN(C(=O)[C@H]([C@@H](C)CC)n3cc(CCCN=C(N)N)nn3)CC2)n1,-4,7,13,-3,x,x,x,x,x
COc1ccc(NC(=O)c2c(OC)cccc2OC)c(OC)c1,-1,28*,1,0,9,10,14,13,17*
CC(=O)c1c(C)[nH]c(C(=O)OCc2ccccc2F)c1C,x,29*,9,-2,13,17,16,27*,25*
Cc1ccc(/C(O)=C2\C(=O)C(=O)N(Cc3cccnc3)C2c2ccccc2[N+](=O)[O-])cc1 (centres undefined),1,10,10,4,x,x,x,x,x
CCc1cc[n+](/C(C(=S)Nc2cccc(C)c2)=C(/[O-])c2ccc(C)c([N+](=O)[O-])c2)cc1,3,42*,39,-3,4,11,9,15,15*
Cc1sc2nc(SCc3ccc(C(=O)O)cc3)n(Cc3ccco3)c(=O)c2c1C,x,56*,27,x,24,29,32*,17,22*
Cc1nn(-c2ccccc2)c2sc(C(=O)NC3CC3)cc12,0,45*,-6,0,-5,-3,4,1,0
Cc1ccc(S(=O)(=O)NCc2ccc(C(=O)NCCN(Cc3ccccc3)C(C)C)cc2)cc1,x,-1,-2,1,x,x,x,x,x
O=C(CCCOc1ccccc1)NC(=S)Nc1ccccc1,x,-10,-14,17,x,x,x,x,x
O=C(O)/C=C/C(=O)N(CC1CCCO1)C1CC(=O)N(c2c(Cl)cccc2Cl)C1=O (centres undefined),x,-9,-1,x,x,x,x,x,x
Cc1ccc(C(=O)Nc2nc3ccccc3n2CCN2CCCC2)cc1,4,44*,14,9,50*,50*,19*,39*,47*
SMILES,NPY-Y2 antag,NPY2 pot ag,NPY1 pot ag,NPY-Y1 antag,NPY-Y2 confirm,NPY-Y1 potentiator,NPY-Y1 agonist 2,CNGC inh,Y2 agonist ctr
CCC(NC(C)C)C(O)c1ccc(O)c(O)c1 (centres undefined),0,65*,61,-4,53*,51*,67*,53*,41*
N#C/C(=N\Nc1ccc(Cl)c(Cl)c1)C(=O)C1CC1,x,63*,13,x,3,-38,-7,-9,5
O=[N+]([O-])c1cccc2c(N3CCOCC3)ccnc12,x,40*,4,0,2,6,5,4,13*
CN(C)C=Nc1ncc2c3ccccc3n(CCN(C)C)c2c1C#N,2,101*,-37,-3,-7,-11,-23,-12,-15
CSC(=O)NC(=O)NC(=O)c1ccc([N+](=O)[O-])cc1,x,0,13,x,x,x,x,x,x
COc1cccc(C(=O)NNC2=CC(=O)CC(C)(C)C2)c1,2,2,4,1,x,x,x,x,x
O=C(NC1CCCC1)C1CCCN1C(=O)Oc1ccccc1 (centres undefined),x,-5,6,5,x,x,x,x,x
COc1cccc(OC)c1OCCNC(C)(C)C,0,1,4,4,x,x,x,x,x
COC(=O)c1sccc1-n1cccc1C(=O)C(=O)N1CCOCC1,x,8,0,3,x,x,x,x,x
CC1CN(c2nnc(NC(=O)c3ccccc3)s2)CC(C)O1 (centres undefined),x,4,13,-2,x,x,x,x,x
O=C(c1ccccc1)c1c2c(cc3sc4ccccc4[n+]13)-c1cccc3cccc-2c13,4,40*,35,-7,51*,60*,54*,56*,60*
Cc1nn(-c2ccccn2)c2nc(-c3cccs3)cc(C(=O)NCc3ccco3)c12,4,-2,3,17,x,x,x,x,x
CCc1cccc(NC(=O)c2cc(OC)c(OC)c(OC)c2)c1,x,61*,-10,3,-7,-8,-20,-2,-1
CN(C)CCN(C(=O)/C=C/c1cccs1)c1nc2c(F)cc(F)cc2s1,2,46*,29,3,94*,117*,104*,91*,105*
OC1(c2ccc(F)cc2)CSC(=Nc2cccnc2)N1Cc1ccco1 (centres undefined),x,34*,26,-11,7,19,5,-2,7
O=C(CN1CCC(C(=O)c2cccc(Cl)c2)CC1)Nc1cccc(C(=O)O)c1,x,1,8,-1,x,x,x,x,x
N#C/C(=N\Nc1ccc(Cl)cc1)C(=O)c1ccccc1,0,47*,35,-12,19,-3,7,1,20*

# Screens from PubChem.
